These results are taken from ChEMBL document CHEMBL1166000, “Maximizing chemical diversity of fungal metabolites: biogenetically related Heptaketides of the endolichenic fungus Corynespora sp. (1)” (J Nat Prod, 2010).

The source made the active and inactive calls. The rule behind the calls is not given here.

The subject of assay [1] is PC-3M. The experiment in a line: Inhibition of cell proliferation in human PC3M cells at 5 uM after 40 hrs by MTT assay. It counts as functional, cell-based. A digest of the protocol:
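Antiproliferative (cytotoxicity) screen by the MTT method, with each compound tested at a single concentration of 5 µM.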

Assay [2] deals with PC-3M. The assay can be described thus: Inhibition of human PC3M cell migration at 5 uM by wound-healing assay. It counts as functional, cell-based.

In the case of `COc1cc(OC)c2c(c1O)C(=O)C1=C(CO[C@@](C)(O)C1)C2=O`, the inhibition entry in assay [1] and in assay [2] was “inactive” each time.
Take `COc1cc2c(c(OC)c1O)C(=O)C1=C(C[C@](C)(O)OC1)C2=O`: the inhibition entry in assay [1] and in assay [2] was “inactive” each time.
As for `COc1cc(OC)c2c(c1)C(=O)C1=C(C2=O)C(OC)OC(C)=C1` (stereo not drawn), the inhibition result in assay [1] and in assay [2] was “inactive” in each case.
For the compound `COc1cc(OC)c2c(c1)C(=O)c1cc(C)ncc1C2=O`, the inhibition result in assay [1] and in assay [2] was “inactive” in each case.
Consider `COc1cc(OC)c2c(c1)C(=O)C1=C(CO[C@@](C)(O)C1)C2=O`, for which the inhibition result in assay [1] and in assay [2] was “inactive” in each case.
Turning to `COc1cc(OC)c2c(c1)[C@H](O)C1C[C@](C)(O)OCC1C2=O` (stereo partly drawn), the inhibition entry in assay [1] and in assay [2] was “inactive” each time.
Turning to `COc1cc(OC)c2c(c1O)C(=O)c1cc(C)ncc1C2=O`, the inhibition result in assay [1] and in assay [2] was “inactive” each time.
For `COc1cc(O)c2c(c1)[C@H](O)C1C[C@](C)(O)OCC1C2=O` (stereo partly drawn), the inhibition result in assay [1] and in assay [2] was “inactive” in each case.
Regarding `COc1cc(O)cc2c1C(=O)C1=C(C[C@](C)(O)OC1)C2=O`, the inhibition entry in assay [1] and in assay [2] was “inactive” in each case.
